Test results reported in ChEMBL document CHEMBL4152384, “Pyrtriazoles, a Novel Class of Store-Operated Calcium Entry Modulators: Discovery, Biological Profiling, and in Vivo Proof-of-Concept Efficacy in Acute Pancreatitis” (J Med Chem, 2018).
Activity calls are given as the source filed them. No cut-off for these calls is given here.

How the values were obtained:
[1] = molecular target: T1, Stromal interaction molecule 1 & 2/Calcium release-activated calcium channel protein 1 (Mus musculus) (UniProt Q8BWG9+P70302+P83093); test: (§1) Modulation of STIM1/STIM2/Orai1 in mouse BV2 cells assessed as induction of store-operated calcium entry by measuring residual activity at 10 uM preincubated for 30 mins followed by tBhQ-mediated Ca2+ depletion and Ca2+ re-addition to extracellular solution measured for 600 secs by Fluo-4 AM-based fluorometric assay relative to control; type: cell-based
[2] = molecular target: T2, Short transient receptor potential channel 1 & 3/Stromal interaction molecule 1/Calcium release-activated calcium channel protein 1 (Homo sapiens) (UniProt Q96D31+Q13507+Q13586+P48995); test: as §1, with “TRPC1/TRPC3/STIM1/Orai1” for “STIM1/STIM2/Orai1”, “HEK” for “mouse BV2”; type: cell-based
[3] = tested on: Jurkat; test: as §1, with “Induction” for “Modulation”, “store-operated calcium entry” for “STIM1/STIM2/Orai1”, “human Jurkat” for “mouse BV2”; type: cell-based
[4] = molecular target: Stromal interaction molecule 1 & 2/Calcium release-activated calcium channel protein 1 (Homo sapiens, UniProt Q13586+Q96D31+Q9P246); test: Inhibition of STIM1/STIM2/Orai1 (unknown origin) expressed in mouse BV2 cells assessed as induction of store-operated calcium entry by measuring residual activity preincubated for 30 mins followed by tBhQ, mediated Ca2+ depletion and re-addition measured for 600 secs by Fluo-4 AM-based fluorometric assay; type: cell-based
[5] = molecular target: Short transient receptor potential channel 1 & 3/Stromal interaction molecule 1/Calcium release-activated calcium channel protein 1 (Homo sapiens, UniProt P48995+Q13507+Q13586+Q96D31); test: as §1, with “TRPC1/TRPC3/STIM1/Orai1” for “STIM1/STIM2/Orai1”, “HEK” for “mouse BV2”, “activity” for “activity at 10 uM”; type: cell-based
[6] = as §1, with “Induction” for “Modulation”, “store-operated calcium entry” for “STIM1/STIM2/Orai1”, “human Jurkat” for “mouse BV2”, “activity” for “activity at 10 uM”; type: cell-based
[7] = Cytotoxicity against HEK cells assessed as cell viability at 10 uM by MTT assay relative to control; type: cell-based; conditions: human, read-out: Activity
Method in brief: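 Hek cells treated 24 h with compound at 10 μM; viability determined by MTT assay.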

[8] = molecular target: T3, ORAI1/STIM1 (Homo sapiens) (UniProt Q96D31+Q13586); test: Inhibition of Orai1/STIM1 (unknown origin) expressed in HEK cells assessed as reduction in store-operated calcium currents at 10 uM by patch clamp assay relative to control; type: cell-based
Method in brief: (§2)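 Whole-cell ISOC recorded in Hek cells stably overexpressing Orai1 and transiently expressing STIM1; internal solution strongly buffered with 20 mM BAPTA; compound at 10 μM versus untreated control.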

[9] = molecular target: Transient receptor potential cation channel subfamily V member 1 (Homo sapiens) (UniProt Q8NER1); test: Antagonist activity at TRPV1 (unknown origin) expressed in HEK cells assessed as inhibition of capsaicin-induced calcium increase at 10 uM by fura-2-based assay; type: cell-based
Method in brief: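 TRPV1-overexpressing Hek cells; calcium rise evoked by capsaicin (100 nM), test compounds at 10 μM; peak amplitude read out; mean ± SEM of 600 cells from 30 plates on four separate experimental days.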

[10] = molecular target: Transient receptor potential cation channel subfamily M member 8 (Homo sapiens) (UniProt Q7Z2W7); test: Antagonist activity at TRPM8 (unknown origin) expressed in HEK cells assessed as inhibition of menthol -mediated calcium increase at 10 uM by fura-2-based assay; type: cell-based
Method in brief: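 TRPM8-overexpressing Hek cells; calcium rise evoked by menthol (100 μM), test compounds at 10 μM; peak amplitude read out; mean ± SEM of 600 cells from 30 plates on four separate experimental days.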

[11] = Metabolic stability in CD1 mouse plasma assessed as residual compound level at 50 uM after 30 mins by LC-UV analysis; type: ADME, cell-free; conditions: read-out: Stability
Method in brief: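 Compounds incubated in mouse plasma for 30 min; percentage of residual substrate determined.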

[12] = molecular target: T1, Stromal interaction molecule 1 & 2/Calcium release-activated calcium channel protein 1 (Mus musculus); test: as §1, with “100” for “10”; type: cell-based
[13] = molecular target: T2, Short transient receptor potential channel 1 & 3/Stromal interaction molecule 1/Calcium release-activated calcium channel protein 1 (Homo sapiens); test: as §1, with “TRPC1/TRPC3/STIM1/Orai1” for “STIM1/STIM2/Orai1”, “HEK” for “mouse BV2”, “100” for “10”; type: cell-based
[14] = tested on: Jurkat; test: as §1, with “Induction” for “Modulation”, “store-operated calcium entry” for “STIM1/STIM2/Orai1”, “human Jurkat” for “mouse BV2”, “100” for “10”; type: cell-based
[15] = Drug metabolism in CD1 mouse liver microsomes assessed as 1-(4-(4-(3-Carboxyphenyl)-1H-1,2,3-triazol-1-yl)phenyl)-5-(trifluoromethyl)-1H-pyrazole-4-carboxylic Acid metabolite formation at 50 uM after 60 mins by mass spectroscopic analysis; type: ADME, microsome
[16] = tested on: voltage-gated calcium channel (Mus musculus); test: Antagonist activity at voltage-gated calcium channels in C57/BL6 mouse cerebellar granule cells assessed as inhibition of KCl-induced voltage dependent calcium entry at 10 uM by fura-2-based assay
[17] = tested on: voltage-gated calcium channel (Mus musculus); test: as above; remark: listed apart in the source
[18] = species: Homo sapiens; test: Modulation of Orai1/STIM1 (unknown origin) expressed in HEK cells assessed as potentiation of store-operated calcium currents by measuring reduction in time constant of channel activation in presence of 20 mM BAPTA and 150 nM Ca2+ containing internal solution by patch clamp assay relative to control; type: cell-based
[19] = molecular target: T2, Short transient receptor potential channel 1 & 3/Stromal interaction molecule 1/Calcium release-activated calcium channel protein 1 (Homo sapiens); test: (§3) Modulation of TRPC1/TRPC3/STIM1/Orai1 in HEK cells assessed as induction of store-operated calcium entry by measuring increase in AUC of calcium entry at 0.3 to 10 uM preincubated for 30 mins followed by tBhQ-mediated Ca2+ depletion and Ca2+ re-addition to extracellular solution measured for 600 secs by Fluo-4 AM-based fluorometric assay relative to control; type: cell-based
[20] = molecular target: T2, Short transient receptor potential channel 1 & 3/Stromal interaction molecule 1/Calcium release-activated calcium channel protein 1 (Homo sapiens); test: as §3, with “peak amplitude” for “AUC of calcium entry”; type: cell-based
[21] = molecular target: T2, Short transient receptor potential channel 1 & 3/Stromal interaction molecule 1/Calcium release-activated calcium channel protein 1 (Homo sapiens); test: as §3, with “slope” for “AUC of calcium entry”; type: cell-based
[22] = molecular target: T1, Stromal interaction molecule 1 & 2/Calcium release-activated calcium channel protein 1 (Mus musculus); test: (§4) Modulation of STIM1/STIM2/Orai1 in mouse BV2 cells assessed as induction of store-operated calcium entry by measuring increase in AUC of calcium entry at 0.3 to 10 uM preincubated for 30 mins followed by tBhQ-mediated Ca2+ depletion and Ca2+ re-addition to extracellular solution measured for 600 secs by Fluo-4 AM-based fluorometric assay relative to control; type: cell-based
[23] = molecular target: T1, Stromal interaction molecule 1 & 2/Calcium release-activated calcium channel protein 1 (Mus musculus); test: as §4, with “peak amplitude” for “AUC of calcium entry”; type: cell-based
[24] = molecular target: T1, Stromal interaction molecule 1 & 2/Calcium release-activated calcium channel protein 1 (Mus musculus); test: as §4, with “slope” for “AUC of calcium entry”; type: cell-based
[25] = tested on: Jurkat; test: as §3, with “Induction” for “Modulation”, “store-operated calcium entry” for “TRPC1/TRPC3/STIM1/Orai1”, “human Jurkat” for “HEK”, “peak amplitude” for “AUC of calcium entry”; type: cell-based
[26] = tested on: Jurkat; test: as §3, with “Induction” for “Modulation”, “store-operated calcium entry” for “TRPC1/TRPC3/STIM1/Orai1”, “human Jurkat” for “HEK”; type: cell-based
[27] = tested on: Jurkat; test: as §3, with “Induction” for “Modulation”, “store-operated calcium entry” for “TRPC1/TRPC3/STIM1/Orai1”, “human Jurkat” for “HEK”, “slope” for “AUC of calcium entry”; type: cell-based
[28] = molecular target: T3, ORAI1/STIM1 (Homo sapiens); test: Modulation of Orai1/STIM1 (unknown origin) expressed in HEK cells assessed as potentiation of store-operated calcium currents in presence of 20 mM BAPTA by patch clamp assay relative to control; type: cell-based; method in brief: as §2
[29] = molecular target: T3, ORAI1/STIM1 (Homo sapiens); test: Modulation of Orai1/STIM1 (unknown origin) expressed in HEK cells assessed as potentiation of store-operated calcium currents in presence of 20 mM BAPTA and 150 nM Ca2+ containing internal solution by patch clamp assay relative to control; type: cell-based
[30] = molecular target: T2, Short transient receptor potential channel 1 & 3/Stromal interaction molecule 1/Calcium release-activated calcium channel protein 1 (Homo sapiens); test: as §1, with “TRPC1/TRPC3/STIM1/Orai1” for “STIM1/STIM2/Orai1”, “HEK” for “mouse BV2”, “uM in presence of shTRPC1” for “uM”; type: cell-based
[31] = molecular target: Calcium release-activated calcium channel protein 1 (Mus musculus) (UniProt Q8BWG9); test: as §1, with “Orai1” for “STIM1/STIM2/Orai1”, “Stim1-/1 and Stim2-/- MEF” for “mouse BV2”; type: cell-based
[32] = molecular target: T1, Stromal interaction molecule 1 & 2/Calcium release-activated calcium channel protein 1 (Mus musculus); test: as §1, with “entry” for “entry by measuring residual activity”, “800” for “600”; type: cell-based
Method in brief: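 Microplate Fluo-4 assay in mouse microglial BV-2 cells. Stores emptied with tBhQ (50 μM) in presence of compound (10 μM); extracellular Ca2+ re-added after 600 s and intracellular Ca2+ read fluorimetrically; SOCE expressed versus control.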

[33] = molecular target: T2, Short transient receptor potential channel 1 & 3/Stromal interaction molecule 1/Calcium release-activated calcium channel protein 1 (Homo sapiens); test: as §3, with “entry” for “entry by measuring increase in AUC of calcium entry”, “at” for “at 0.3 to”, “800” for “600”; type: cell-based
[34] = tested on: Jurkat; test: Induction of store-operated calcium entry in human Jurkat cells assessed as induction of store-operated calcium entry at 10 uM preincubated for 30 mins followed by tBhQ-mediated Ca2+ depletion and Ca2+ re-addition to extracellular solution measured for 800 secs by Fluo-4 AM-based fluorometric assay relative to control; type: cell-based
[35] = Drug level in CD1 mouse liver microsomes treated with 3-(1-(4-(4-((Pentan-2-yloxy)carbonyl)-5-(trifluoromethyl)-1H-pyrazol-1-yl)-phenyl)-1H-1,2,3-triazol-4-yl)benzoic acid at 50 uM after 60 mind by mass spectroscopic analysis; type: ADME, microsome

T2 sequence (P48995 whole entry partner): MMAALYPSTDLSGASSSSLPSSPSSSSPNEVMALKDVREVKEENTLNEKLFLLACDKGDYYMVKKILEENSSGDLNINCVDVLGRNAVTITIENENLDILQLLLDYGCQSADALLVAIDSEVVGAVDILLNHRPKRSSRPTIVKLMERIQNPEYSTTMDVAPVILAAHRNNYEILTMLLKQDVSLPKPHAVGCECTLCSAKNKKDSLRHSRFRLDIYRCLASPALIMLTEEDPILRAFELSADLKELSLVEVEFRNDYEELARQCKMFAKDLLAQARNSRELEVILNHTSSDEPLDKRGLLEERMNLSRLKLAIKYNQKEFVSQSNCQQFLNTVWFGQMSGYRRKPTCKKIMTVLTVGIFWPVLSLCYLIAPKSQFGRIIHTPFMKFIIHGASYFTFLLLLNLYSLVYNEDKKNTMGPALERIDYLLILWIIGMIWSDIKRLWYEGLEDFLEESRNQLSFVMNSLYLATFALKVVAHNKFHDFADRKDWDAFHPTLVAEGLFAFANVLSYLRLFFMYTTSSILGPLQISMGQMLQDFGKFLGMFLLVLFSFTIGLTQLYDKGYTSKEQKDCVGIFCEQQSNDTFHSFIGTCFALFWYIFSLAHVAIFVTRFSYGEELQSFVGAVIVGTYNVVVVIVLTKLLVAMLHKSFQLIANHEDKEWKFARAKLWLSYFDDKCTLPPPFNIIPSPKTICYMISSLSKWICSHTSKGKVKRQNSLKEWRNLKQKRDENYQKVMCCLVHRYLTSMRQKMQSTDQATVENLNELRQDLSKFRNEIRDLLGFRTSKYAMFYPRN
T2 sequence (Q13507 whole entry partner): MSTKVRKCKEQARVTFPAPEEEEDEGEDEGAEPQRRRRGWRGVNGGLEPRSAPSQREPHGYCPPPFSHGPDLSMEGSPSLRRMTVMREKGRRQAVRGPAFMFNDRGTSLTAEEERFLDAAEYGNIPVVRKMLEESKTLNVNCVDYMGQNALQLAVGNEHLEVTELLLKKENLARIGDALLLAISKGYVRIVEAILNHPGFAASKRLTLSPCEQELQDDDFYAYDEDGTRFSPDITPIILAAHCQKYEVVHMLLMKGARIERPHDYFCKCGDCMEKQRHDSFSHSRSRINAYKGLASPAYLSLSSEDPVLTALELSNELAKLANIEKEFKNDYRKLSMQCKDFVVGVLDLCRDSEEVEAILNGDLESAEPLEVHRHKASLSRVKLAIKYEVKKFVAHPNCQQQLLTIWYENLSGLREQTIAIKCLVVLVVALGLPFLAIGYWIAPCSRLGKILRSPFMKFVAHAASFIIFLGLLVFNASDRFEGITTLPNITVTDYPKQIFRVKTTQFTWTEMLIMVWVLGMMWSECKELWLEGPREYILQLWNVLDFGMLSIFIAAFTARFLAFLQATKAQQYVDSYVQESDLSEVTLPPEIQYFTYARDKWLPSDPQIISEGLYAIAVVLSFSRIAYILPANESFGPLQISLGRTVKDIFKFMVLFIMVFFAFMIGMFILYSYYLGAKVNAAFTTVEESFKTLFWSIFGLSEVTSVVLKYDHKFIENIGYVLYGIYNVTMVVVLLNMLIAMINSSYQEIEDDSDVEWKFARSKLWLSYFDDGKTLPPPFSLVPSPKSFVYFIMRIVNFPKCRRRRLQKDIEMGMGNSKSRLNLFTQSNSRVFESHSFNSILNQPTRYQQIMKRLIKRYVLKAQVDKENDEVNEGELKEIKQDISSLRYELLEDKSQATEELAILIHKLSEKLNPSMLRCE
T2 sequence (Q13586 23-685 partner limits assumed): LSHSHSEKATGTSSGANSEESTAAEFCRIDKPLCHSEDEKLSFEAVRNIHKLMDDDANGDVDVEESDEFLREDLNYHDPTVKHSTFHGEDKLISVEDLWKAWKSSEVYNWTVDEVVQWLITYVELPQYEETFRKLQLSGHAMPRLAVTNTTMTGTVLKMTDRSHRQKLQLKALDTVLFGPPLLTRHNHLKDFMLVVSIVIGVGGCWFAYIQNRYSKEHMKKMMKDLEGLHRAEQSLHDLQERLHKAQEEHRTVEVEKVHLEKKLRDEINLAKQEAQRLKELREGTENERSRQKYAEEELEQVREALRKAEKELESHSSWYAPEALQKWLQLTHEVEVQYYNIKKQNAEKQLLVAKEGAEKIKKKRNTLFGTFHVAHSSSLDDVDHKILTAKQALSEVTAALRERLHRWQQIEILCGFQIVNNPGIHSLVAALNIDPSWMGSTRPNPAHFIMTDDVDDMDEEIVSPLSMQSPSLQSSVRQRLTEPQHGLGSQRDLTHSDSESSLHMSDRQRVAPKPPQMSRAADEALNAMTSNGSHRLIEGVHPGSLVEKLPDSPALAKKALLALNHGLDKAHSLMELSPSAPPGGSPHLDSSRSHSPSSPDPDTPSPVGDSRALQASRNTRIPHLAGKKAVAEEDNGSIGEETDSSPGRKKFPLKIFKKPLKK
T2 sequence (Q96D31 whole entry): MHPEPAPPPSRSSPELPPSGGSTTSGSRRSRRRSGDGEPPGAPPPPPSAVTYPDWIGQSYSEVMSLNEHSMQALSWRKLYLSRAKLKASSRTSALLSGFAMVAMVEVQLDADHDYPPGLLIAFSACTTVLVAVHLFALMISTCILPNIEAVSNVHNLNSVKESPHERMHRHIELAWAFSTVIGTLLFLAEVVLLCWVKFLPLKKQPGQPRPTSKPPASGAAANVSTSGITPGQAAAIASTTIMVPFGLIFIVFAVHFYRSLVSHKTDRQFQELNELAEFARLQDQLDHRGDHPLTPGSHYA
T3 sequence (Q13586 23-685 partner limits assumed): as the sequence (Q13586 23-685 partner limits assumed) above
T3 sequence (Q96D31 whole entry): as the sequence (Q96D31 whole entry) above
Chain of Transient receptor potential cation channel subfamily M member 8 (Homo sapiens) (Q7Z2W7 whole entry, looked up): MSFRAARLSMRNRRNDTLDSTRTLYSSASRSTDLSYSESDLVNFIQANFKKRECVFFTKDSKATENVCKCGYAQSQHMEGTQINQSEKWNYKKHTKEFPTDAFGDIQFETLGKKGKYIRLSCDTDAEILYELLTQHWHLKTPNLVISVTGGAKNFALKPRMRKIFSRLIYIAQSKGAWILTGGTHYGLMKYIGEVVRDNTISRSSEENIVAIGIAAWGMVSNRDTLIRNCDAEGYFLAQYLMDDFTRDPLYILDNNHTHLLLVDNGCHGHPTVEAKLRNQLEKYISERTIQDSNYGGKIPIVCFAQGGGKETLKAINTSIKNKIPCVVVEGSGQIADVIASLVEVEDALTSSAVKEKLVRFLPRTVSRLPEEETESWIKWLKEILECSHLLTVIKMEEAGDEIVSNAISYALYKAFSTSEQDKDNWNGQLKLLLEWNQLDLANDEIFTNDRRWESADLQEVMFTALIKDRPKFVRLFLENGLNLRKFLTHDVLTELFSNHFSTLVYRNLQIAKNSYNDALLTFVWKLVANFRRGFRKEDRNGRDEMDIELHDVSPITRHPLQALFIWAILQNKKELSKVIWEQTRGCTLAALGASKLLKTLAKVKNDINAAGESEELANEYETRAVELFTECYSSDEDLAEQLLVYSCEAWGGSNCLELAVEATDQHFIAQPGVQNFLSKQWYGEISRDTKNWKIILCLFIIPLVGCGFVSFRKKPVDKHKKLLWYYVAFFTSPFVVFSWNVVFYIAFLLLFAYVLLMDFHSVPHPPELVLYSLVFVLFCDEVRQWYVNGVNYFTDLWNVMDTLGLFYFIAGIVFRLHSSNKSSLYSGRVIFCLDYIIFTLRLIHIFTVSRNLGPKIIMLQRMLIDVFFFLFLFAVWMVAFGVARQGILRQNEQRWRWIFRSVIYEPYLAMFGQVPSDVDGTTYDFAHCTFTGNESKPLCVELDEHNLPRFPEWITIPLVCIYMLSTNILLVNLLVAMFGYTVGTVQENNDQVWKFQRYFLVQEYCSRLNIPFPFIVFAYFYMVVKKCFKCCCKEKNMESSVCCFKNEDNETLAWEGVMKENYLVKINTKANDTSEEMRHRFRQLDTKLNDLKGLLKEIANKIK
Chain of Transient receptor potential cation channel subfamily V member 1 (Homo sapiens) (Q8NER1 whole entry): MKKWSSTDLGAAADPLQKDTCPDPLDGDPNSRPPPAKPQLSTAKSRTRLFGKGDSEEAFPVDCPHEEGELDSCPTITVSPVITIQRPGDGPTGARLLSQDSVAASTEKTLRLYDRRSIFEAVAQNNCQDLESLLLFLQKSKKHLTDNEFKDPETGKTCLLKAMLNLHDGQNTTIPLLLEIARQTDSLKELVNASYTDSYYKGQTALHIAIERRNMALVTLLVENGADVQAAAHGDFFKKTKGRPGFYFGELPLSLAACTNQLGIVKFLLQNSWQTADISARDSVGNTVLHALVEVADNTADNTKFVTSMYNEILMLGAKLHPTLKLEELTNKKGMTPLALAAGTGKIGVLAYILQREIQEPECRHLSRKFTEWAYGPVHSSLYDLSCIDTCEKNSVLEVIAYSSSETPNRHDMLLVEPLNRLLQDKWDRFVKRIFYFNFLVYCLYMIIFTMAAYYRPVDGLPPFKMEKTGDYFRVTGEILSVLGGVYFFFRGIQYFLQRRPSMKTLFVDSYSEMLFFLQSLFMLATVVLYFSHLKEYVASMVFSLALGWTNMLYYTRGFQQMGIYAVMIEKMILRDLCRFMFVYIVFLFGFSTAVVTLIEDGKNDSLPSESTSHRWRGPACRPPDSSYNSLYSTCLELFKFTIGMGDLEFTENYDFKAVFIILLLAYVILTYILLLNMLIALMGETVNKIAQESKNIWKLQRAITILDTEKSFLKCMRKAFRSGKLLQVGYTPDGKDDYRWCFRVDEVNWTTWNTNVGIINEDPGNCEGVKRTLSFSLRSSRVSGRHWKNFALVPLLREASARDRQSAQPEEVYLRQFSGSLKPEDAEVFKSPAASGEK
Chain of Calcium release-activated calcium channel protein 1 (Mus musculus) (Q8BWG9 whole entry): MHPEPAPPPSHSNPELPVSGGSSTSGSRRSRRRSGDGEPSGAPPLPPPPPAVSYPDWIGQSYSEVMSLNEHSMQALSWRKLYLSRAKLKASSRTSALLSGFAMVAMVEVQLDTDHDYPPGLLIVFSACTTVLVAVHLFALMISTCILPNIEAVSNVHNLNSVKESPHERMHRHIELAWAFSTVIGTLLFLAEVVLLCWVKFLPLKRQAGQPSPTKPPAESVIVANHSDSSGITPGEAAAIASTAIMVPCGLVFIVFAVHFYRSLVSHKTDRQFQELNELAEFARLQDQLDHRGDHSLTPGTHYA

CCOC(=O)c1cnn(-c2ccc(-n3cc(-c4cccc(C(=O)O)c4)nn3)cc2)c1C(F)(F)F
Activity [1]: 54.7% | Activity [2]: 12.8% | Activity [3]: 12.8% | IC50 [4]: 4900 nM | IC50 [5]: 600 nM | IC50 [6]: 600 nM | viability at 10 µM [7]: 84% | inhibition [8]: 40% | inhibition [9]: Active | inhibition [10]: inactive | remaining at 0.5 h, 50 µM [11]: 0% | residual activity [12]: < 100% | residual activity [13]: < 100% | residual activity [14]: < 100% | Drug metabolism [15]: Metabolite_Notdetected | inhibition [16]: inactive | inhibition [17]: inactive

O=C(O)c1ccc(-c2cn(-c3ccc(-n4nc(C(F)(F)F)cc4C(F)(F)F)cc3)nn2)cc1
Activity [1]: 198% | Activity [2]: 213% | Activity [3]: 236% | Activity [18]: Active | inhibition [9]: inactive | inhibition [10]: inactive | Activity [19]: Active | Activity [20]: Active | Activity [21]: Active | Activity [22]: Active | Activity [23]: Active | Activity [24]: Active | Activity [25]: Active | Activity [26]: Active | Activity [27]: Active | Activity [28]: Active | Activity [29]: inactive | Activity [30]: Active | Activity [31]: Active | Activity [32]: Active | Activity [33]: Active | Activity [34]: Active | inhibition [16]: inactive | inhibition [17]: inactive

CCCC(C)OC(=O)c1cnn(-c2ccc(-n3cc(-c4cccc(C(=O)O[C@@H]5O[C@H](C(=O)O)[C@@H](O)[C@H](O)[C@H]5O)c4)nn3)cc2)c1C(F)(F)F (some centres not stated)
Drug uptake [35]: Active
